Active and inactive are the calls of the source. The rule behind the calls is not given here.
Columns and labels:
[1] = molecular target: T1, Trifunctional purine biosynthetic protein adenosine-3 (Homo sapiens) (UniProt P22102); assay: Inhibition of GAFTase in human KB cells assessed as inhibition of [14C(U)glycine incorporation into [14C]formyl GAR preincubated for 30 mins followed by [14C](U)glycine addition and measured after 16 hrs; format: cell-based
T1 sequence (whole entry): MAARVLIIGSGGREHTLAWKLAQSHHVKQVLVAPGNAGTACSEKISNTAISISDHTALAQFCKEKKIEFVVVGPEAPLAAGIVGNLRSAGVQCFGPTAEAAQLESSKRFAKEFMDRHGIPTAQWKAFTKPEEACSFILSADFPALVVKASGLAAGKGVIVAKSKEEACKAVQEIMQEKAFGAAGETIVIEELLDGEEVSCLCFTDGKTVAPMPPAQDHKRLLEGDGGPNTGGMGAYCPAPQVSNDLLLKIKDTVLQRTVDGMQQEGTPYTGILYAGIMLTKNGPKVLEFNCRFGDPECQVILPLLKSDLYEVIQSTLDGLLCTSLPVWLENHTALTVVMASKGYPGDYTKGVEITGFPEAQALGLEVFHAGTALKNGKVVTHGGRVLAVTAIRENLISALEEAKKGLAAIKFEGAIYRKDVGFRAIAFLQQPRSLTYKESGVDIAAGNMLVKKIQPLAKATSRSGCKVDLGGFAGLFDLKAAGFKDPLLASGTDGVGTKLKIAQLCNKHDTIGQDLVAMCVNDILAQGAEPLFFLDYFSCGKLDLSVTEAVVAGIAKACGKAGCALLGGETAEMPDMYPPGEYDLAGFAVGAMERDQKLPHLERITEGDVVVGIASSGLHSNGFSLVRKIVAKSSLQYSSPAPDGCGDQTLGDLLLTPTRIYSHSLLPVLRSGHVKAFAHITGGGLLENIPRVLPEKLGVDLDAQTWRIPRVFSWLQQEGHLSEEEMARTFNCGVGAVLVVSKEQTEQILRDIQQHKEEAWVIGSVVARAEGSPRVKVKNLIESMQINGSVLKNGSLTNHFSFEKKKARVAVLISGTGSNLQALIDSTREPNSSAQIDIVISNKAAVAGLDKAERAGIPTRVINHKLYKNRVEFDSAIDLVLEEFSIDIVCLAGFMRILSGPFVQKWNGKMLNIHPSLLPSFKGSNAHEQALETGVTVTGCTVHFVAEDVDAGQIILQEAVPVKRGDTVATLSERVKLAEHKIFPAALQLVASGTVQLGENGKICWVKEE
Method in brief: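 KB cells adhered 24 h, then were washed and given drug (concentration range; DMSO controls) for 1 h in folate- and glutamine-depleted medium with 2 nM leucovorin. Azaserine 4 µM final was added for 30 min, then L-glutamine 2 mM and [14C(U)]glycine (0.1 mCi/L) for 16 h. TCA extracts yielded pmol [14C]formyl GAR/mg protein. IC50 relative to untreated controls, triplicates.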

[2] = test system: KB; assay: Antiproliferative activity against human KB cells at 0.1 to 10000 nM after 96 hrs in presence of 130 uM glycine by Cell-Titer blue assay; format: functional, cell-based
Method in brief: (§1)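 KB cells grown in folate-, nucleoside- and glycine-free RPMI 1640 with 10% dialyzed FBS, L-glutamine, antibiotics and 2 nM leucovorin across a drug concentration range. Protectants: thymidine 10 μM, glycine 130 μM, adenosine 60 μM or AICA 320 μM. Parallel incubations had no additions. Viable cells read by CellTiter-Blue fluorescence. At least triplicate experiments.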

[3] = test system: KB; assay: Antiproliferative activity against human KB cells at 0.1 to 10000 nM after 96 hrs in presence of 10 uM thymidine by Cell-Titer blue assay; format: functional, cell-based; method in brief: as §1
[4] = test system: KB; assay: Antiproliferative activity against human KB cells at 0.1 to 10000 nM after 96 hrs in presence of 60 uM adenosine by Cell-Titer blue assay; format: functional, cell-based; method in brief: as §1
[5] = Antiproliferative activity in Chinese hamster R2 cells deficient in RFC, PCFT, and FRalpha assessed as reduction in cell growth after 96 hrs by Cell-Titer Blue assay; format: cell-based; settings: Cricetulus griseus, R2, 96 h
Method in brief: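 CHO sublines were transfected lines kept with 1 mg/ml G418 (R2 is the transporter-null parent). Cells were exposed to 0–1000 nM drug for 96 h at 37 °C, 5% CO2, in folate-free RPMI with 10% dFBS and 25 nM leucovorin. CellTiter-Blue fluorescence read at ex 560/em 590 nm. IC50 is 50% loss of growth from dose–response curves, mean ± SE of 3–10 experiments.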

[6] = Binding affinity to human FRalpha/RFC/PCFT expressed in KB cells assessed as antiproliferative activity measured as reduction in cell growth after 96 hrs by Cell-Titer Blue assay; format: cell-based
Method in brief: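 RT16 cells were precultured 72 h in folate-free RPMI with 10% dFBS; KB cells were maintained in folate-free RPMI with 10% FBS. Drug at 0–1000 nM for 96 h at 37 °C, 5% CO2, with 2 nM leucovorin. Parallel wells had 200 nM folic acid to block FR uptake. CellTiter-Blue fluorescence (ex 560/em 590 nm). IC50 from dose–response, mean ± SE of 3–10 experiments.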

[7] = test system: KB; assay: Antiproliferative activity against human KB cells up to 1 uM after 96 hrs in presence of 320 uM AICA by Cell-Titer blue assay; format: functional, cell-based; method in brief: as §1

Row | SMILES | inhibition [1] | Activity [2] | Activity [3] | Activity [4] | IC50 [5] | IC50 [6] | Activity [7]
1 | CN(Cc1cc2c(=O)[nH]c(N)nc2[nH]1)C(=O)c1ccc(C(=O)N[C@@H](CCC(=O)O)C(=O)O)s1 | Active | Active | Active | inactive | > 1000 nM | 4.23 nM | –
2 | CN(Cc1cc2c(=O)[nH]c(N)nc2[nH]1)S(=O)(=O)c1ccc(C(=O)N[C@@H](CCC(=O)O)C(=O)O)cc1 | – | – | – | – | > 1000 nM | 669 nM | –
3 | CN(Cc1cc2c(=O)[nH]c(N)nc2[nH]1)C(=O)c1cccc(C(=O)N[C@@H](CCC(=O)O)C(=O)O)c1 | – | – | – | – | > 1000 nM | 6.36 nM | –
4 | Nc1nc2[nH]c(CCCc3ccc(C(=O)N[C@@H](CCC(=O)O)C(=O)O)cc3)cc2c(=O)[nH]1 | – | Active | Active | inactive | – | – | inactive
5 | CN(Cc1cc2c(=O)[nH]c(N)nc2[nH]1)C(=O)c1csc(C(=O)N[C@@H](CCC(=O)O)C(=O)O)c1 | – | – | – | – | > 1000 nM | > 1000 nM | –
6 | CN(Cc1cc2c(=O)[nH]c(N)nc2[nH]1)C(=O)c1cc(C(=O)N[C@@H](CCC(=O)O)C(=O)O)cs1 | – | – | – | – | > 1000 nM | 69.8 nM | –
7 | Nc1nc2[nH]c(CCCc3ccc(C(=O)N[C@@H](CCC(=O)O)C(=O)O)s3)cc2c(=O)[nH]1 | – | Active | Active | inactive | – | – | inactive
8 | CN(Cc1cc2c(=O)[nH]c(N)nc2[nH]1)C(=O)c1ccc(C(=O)N[C@@H](CCC(=O)O)C(=O)O)cc1 | Active | Active | Active | inactive | > 1000 nM | 1.4 nM | –

Source: ChEMBL document CHEMBL4406895, “Discovery of amide-bridged pyrrolo[2,3-d]pyrimidines as tumor targeted classical antifolates with selective uptake by folate receptor α and inhibition of de novo purine nucleotide biosynthesis” (Bioorg Med Chem, 2019)
